Data taken from ChEMBL document CHEMBL4118152, “Discovery of Potent and Selective Periphery-Restricted Quinazoline Inhibitors of the Cyclic Nucleotide Phosphodiesterase PDE1” (J Med Chem, 2018).

Assays:
[1] = target: Muscarinic acetylcholine receptor M4 (Homo sapiens) (UniProt P08173); assay: Inhibition of human muscarinic M4 receptor at 10 uM relative to control
[2] = Fraction unbound in Wistar Hannover rat brain at 1 mg/kg, sc measured at 0.5 hrs post dose by LC-MS/MS analysis; assay type: ADME, organism-based; details: in vivo
[3] = target: Alpha-2A adrenergic receptor (Homo sapiens) (UniProt P08913); assay: Inhibition of human alpha2A receptor at 10 uM relative to control
[4] = target: Alpha-2B adrenergic receptor (Homo sapiens) (UniProt P18089); assay: Inhibition of human alpha2B receptor at 10 uM relative to control
Homo sapiens [5] = species on record: Homo sapiens; assay: Selectivity ratio of IC50 for full length recombinant human PDE7B to IC50 for full length recombinant human PDE1A
Procedure, shortened: (§1)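 IC50s were measured against recombinant PDEs, all human except PDE6A (bovine). Each enzyme was given its appropriate cAMP or cGMP substrate at below 1/3 of its Km. IC50s are the mean of n = 3 or more. The selectivity ratio is the IC50 for the other PDE divided by the IC50 for PDE1B1 or PDE1A.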

[6] = target: 3',5'-cyclic-AMP phosphodiesterase 4D (Homo sapiens, UniProt Q08499); assay: Inhibition of full length recombinant human PDE4D3 using 3',5'-[3H]cAMP as substrate after 30 mins by scintillation proximity assay
Procedure, shortened: (§2)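 Enzymes were human except PDE6A, which was bovine. Each was assayed with cAMP or cGMP substrate, as appropriate to the enzyme, at concentrations below 1/3 of Km. IC50 values are mean ± SEM from n = 3 or more.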

[7] = target: Muscarinic acetylcholine receptor M2 (Homo sapiens) (UniProt P08172); assay: Inhibition of human muscarinic M2 receptor at 10 uM relative to control
[8] = target: 3',5'-cyclic-AMP phosphodiesterase 7B (Homo sapiens, UniProt Q9NP56); assay: Inhibition of full length recombinant human PDE7B using 3',5'-[3H]cAMP as substrate after 30 mins by scintillation proximity assay; procedure, shortened: as §2
[9] = target: Somatostatin receptor type 4 (Homo sapiens) (UniProt P31391); assay: Inhibition of human Somatostatin 4 receptor at 10 uM relative to control
[10] = Drug uptake in Wistar Hannover rat cerebrospinal fluid at 1 mg/kg, sc measured at 4 hrs post dose by LC-MS/MS analysis; assay type: ADME, organism-based; details: in vivo, BLD = below limit of detection
Procedure, shortened: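 Rats were dosed subcutaneously at 1 mg/kg. CSF, plasma and brain were sampled at 0.5, 1, 2 and 4 h post dose and analysed for drug concentration. Values are means at each time point.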

[11] = target: Cholecystokinin receptor type A (Homo sapiens) (UniProt P32238); assay: Inhibition of human cholecystokinin CCK1 receptor at 10 uM relative to control
[12] = target: Muscarinic acetylcholine receptor M5 (Homo sapiens) (UniProt P08912); assay: Inhibition of human muscarinic M5 receptor at 10 uM relative to control
[13] = target: Angiotensin-converting enzyme (Homo sapiens) (UniProt P12821); assay: Inhibition of human angiotensin converting enzyme at 10 uM relative to control
Rattus norvegicus [14] = species on record: Rattus norvegicus; assay: Displacement of [3H]CGP 39653 from rat brain Glutamate receptor ionotropic, NMDA at 10 uM after 60 mins by scintillation counting analysis relative to control
[15] = target: Dual specificity calcium/calmodulin-dependent 3',5'-cyclic nucleotide phosphodiesterase 1A (Homo sapiens, UniProt P54750); assay: Inhibition of full length recombinant human PDE1A using 3',5'-[3H]cAMP as substrate after 30 mins by scintillation proximity assay
Procedure, shortened: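 Human recombinant enzymes; substrate held below 1/3 of Km. IC50 reported as mean ± SEM of at least 3 determinations.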

[16] = Selectivity ratio of IC50 for bovine retina PDE6A to IC50 for full length recombinant human PDE1A; procedure, shortened: as §1
Homo sapiens [17] = species on record: Homo sapiens; assay: Inhibition of human 5-HT2 receptor at 10 uM relative to control
[18] = target: cAMP and cAMP-inhibited cGMP 3',5'-cyclic phosphodiesterase 10A (Homo sapiens, UniProt Q9Y233); assay: Inhibition of full length recombinant human PDE10A1 using 3',5'-[3H]cAMP as substrate after 30 mins by scintillation proximity assay; procedure, shortened: as §2
Rattus norvegicus [19] = species on record: Rattus norvegicus; assay: Displacement of [3H]batrachotoxinin from rat brain Sodium channel site 2 at 10 uM after 60 mins by scintillation counting analysis relative to control
CYP2C9 = CYP2C9 (Homo sapiens, UniProt P11712); assay: Inhibition of human CYP2C9 at 10 uM relative to control; assay type: ADME
Homo sapiens [20] = species on record: Homo sapiens; assay: Selectivity ratio of IC50 for full length recombinant human PDE5A1 to IC50 for full length recombinant human PDE1B1; procedure, shortened: as §1
[21] = target: Gastrin/cholecystokinin type B receptor (Homo sapiens) (UniProt P32239); assay: Inhibition of human cholecystokinin CCK2 receptor at 10 uM relative to control
[22] = target: Substance-P receptor (Homo sapiens) (UniProt P25103); assay: Inhibition of human NK1 receptor at 10 uM relative to control
Homo sapiens [23] = species on record: Homo sapiens; assay: Selectivity ratio of IC50 for full length recombinant human PDE9A1 to IC50 for full length recombinant human PDE1B1; procedure, shortened: as §1
[24] = Ratio of drug uptake in cerebrospinal fluid to fraction unbound in plasma in Wistar Hannover rat at 1 mg/kg, sc measured at 0.5 hrs post dose by LC-MS/MS analysis; assay type: ADME, organism-based, CSF/Plasma; details: in vivo

Chain of Cholecystokinin receptor type A (Homo sapiens) (P32238 whole entry): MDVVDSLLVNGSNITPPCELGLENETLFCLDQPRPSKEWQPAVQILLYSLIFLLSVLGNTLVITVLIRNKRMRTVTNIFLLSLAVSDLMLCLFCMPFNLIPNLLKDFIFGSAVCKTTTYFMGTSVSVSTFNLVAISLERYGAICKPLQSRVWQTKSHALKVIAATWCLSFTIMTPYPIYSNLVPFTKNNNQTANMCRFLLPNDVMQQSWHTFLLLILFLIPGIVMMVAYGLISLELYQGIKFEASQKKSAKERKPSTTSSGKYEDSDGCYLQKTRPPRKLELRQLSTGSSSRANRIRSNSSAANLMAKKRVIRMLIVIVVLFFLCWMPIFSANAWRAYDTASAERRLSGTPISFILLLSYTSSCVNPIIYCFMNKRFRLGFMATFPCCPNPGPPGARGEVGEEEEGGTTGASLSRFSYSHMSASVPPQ
Chain of CYP2C9 (P11712 whole entry): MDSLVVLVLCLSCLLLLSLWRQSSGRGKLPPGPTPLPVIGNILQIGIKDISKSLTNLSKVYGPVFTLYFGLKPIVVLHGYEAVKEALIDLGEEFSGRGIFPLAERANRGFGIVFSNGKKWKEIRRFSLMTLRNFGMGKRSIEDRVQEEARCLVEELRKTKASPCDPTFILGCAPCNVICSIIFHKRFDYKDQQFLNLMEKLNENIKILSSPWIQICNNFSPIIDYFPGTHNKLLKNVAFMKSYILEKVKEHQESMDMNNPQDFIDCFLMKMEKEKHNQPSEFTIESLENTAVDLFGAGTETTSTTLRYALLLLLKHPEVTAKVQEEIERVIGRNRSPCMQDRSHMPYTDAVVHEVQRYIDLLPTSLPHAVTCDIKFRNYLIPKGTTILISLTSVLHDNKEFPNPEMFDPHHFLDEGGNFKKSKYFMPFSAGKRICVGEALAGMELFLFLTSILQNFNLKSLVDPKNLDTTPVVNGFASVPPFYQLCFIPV
Chain of Muscarinic acetylcholine receptor M2 (Homo sapiens) (P08172 whole entry): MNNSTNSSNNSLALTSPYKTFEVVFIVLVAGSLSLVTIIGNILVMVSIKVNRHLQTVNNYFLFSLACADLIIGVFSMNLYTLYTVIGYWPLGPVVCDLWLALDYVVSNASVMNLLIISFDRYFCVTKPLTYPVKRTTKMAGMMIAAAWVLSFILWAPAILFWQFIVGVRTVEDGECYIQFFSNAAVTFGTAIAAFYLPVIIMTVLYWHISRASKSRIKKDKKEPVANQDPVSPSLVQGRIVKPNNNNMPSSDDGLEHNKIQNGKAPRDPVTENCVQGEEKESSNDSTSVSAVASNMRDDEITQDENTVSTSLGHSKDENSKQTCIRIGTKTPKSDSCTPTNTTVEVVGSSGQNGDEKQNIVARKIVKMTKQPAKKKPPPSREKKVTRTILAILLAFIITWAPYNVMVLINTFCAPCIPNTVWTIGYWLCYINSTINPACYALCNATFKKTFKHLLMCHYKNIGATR
Chain of Gastrin/cholecystokinin type B receptor (Homo sapiens) (P32239 whole entry): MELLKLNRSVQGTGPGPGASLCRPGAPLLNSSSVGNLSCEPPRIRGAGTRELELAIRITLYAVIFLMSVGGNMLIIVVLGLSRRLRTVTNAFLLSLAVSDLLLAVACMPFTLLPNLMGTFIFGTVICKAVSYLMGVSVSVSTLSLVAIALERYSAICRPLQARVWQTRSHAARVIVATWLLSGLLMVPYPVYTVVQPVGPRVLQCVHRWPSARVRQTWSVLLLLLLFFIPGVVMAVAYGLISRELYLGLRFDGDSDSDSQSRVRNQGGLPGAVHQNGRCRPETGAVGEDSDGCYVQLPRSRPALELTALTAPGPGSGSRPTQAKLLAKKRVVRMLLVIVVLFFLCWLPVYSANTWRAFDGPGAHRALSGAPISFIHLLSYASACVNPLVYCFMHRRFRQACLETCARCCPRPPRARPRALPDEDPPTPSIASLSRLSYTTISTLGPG
Chain of Muscarinic acetylcholine receptor M4 (Homo sapiens) (P08173 whole entry): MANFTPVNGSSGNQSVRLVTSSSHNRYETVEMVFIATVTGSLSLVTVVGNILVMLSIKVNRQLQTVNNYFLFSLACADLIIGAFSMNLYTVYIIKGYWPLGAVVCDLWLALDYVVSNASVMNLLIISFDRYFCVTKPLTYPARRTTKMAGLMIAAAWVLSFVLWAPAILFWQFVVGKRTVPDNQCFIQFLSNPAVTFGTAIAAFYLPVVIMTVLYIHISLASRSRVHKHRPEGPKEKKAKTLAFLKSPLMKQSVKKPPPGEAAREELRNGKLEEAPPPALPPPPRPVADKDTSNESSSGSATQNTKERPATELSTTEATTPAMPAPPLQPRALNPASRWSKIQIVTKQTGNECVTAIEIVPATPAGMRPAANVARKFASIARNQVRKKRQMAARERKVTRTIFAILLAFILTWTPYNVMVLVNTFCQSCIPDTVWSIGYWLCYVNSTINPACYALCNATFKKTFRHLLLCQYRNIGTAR
Chain of 3',5'-cyclic-AMP phosphodiesterase 4D (Q08499 whole entry): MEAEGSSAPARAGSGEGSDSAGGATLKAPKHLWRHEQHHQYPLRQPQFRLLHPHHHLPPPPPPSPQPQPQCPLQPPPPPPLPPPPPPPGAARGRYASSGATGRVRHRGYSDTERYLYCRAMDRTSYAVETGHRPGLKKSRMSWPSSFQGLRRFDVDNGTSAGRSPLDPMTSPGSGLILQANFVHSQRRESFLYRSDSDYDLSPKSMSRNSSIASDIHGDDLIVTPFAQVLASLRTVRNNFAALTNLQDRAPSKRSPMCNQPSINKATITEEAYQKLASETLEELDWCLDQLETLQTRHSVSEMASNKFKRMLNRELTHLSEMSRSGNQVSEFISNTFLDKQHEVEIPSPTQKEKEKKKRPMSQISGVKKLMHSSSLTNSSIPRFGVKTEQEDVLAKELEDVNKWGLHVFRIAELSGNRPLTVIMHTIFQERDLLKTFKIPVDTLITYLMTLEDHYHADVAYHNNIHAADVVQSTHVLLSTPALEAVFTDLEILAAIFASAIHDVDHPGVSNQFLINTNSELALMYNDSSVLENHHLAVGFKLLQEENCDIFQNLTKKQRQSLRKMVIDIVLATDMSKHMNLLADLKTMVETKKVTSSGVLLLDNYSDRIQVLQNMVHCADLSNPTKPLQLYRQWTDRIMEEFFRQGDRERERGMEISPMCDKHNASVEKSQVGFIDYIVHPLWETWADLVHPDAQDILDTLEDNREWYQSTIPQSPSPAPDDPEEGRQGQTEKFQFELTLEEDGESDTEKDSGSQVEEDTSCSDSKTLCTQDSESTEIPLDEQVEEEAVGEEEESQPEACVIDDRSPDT
Chain of Dual specificity calcium/calmodulin-dependent 3',5'-cyclic nucleotide phosphodiesterase 1A (P54750 whole entry): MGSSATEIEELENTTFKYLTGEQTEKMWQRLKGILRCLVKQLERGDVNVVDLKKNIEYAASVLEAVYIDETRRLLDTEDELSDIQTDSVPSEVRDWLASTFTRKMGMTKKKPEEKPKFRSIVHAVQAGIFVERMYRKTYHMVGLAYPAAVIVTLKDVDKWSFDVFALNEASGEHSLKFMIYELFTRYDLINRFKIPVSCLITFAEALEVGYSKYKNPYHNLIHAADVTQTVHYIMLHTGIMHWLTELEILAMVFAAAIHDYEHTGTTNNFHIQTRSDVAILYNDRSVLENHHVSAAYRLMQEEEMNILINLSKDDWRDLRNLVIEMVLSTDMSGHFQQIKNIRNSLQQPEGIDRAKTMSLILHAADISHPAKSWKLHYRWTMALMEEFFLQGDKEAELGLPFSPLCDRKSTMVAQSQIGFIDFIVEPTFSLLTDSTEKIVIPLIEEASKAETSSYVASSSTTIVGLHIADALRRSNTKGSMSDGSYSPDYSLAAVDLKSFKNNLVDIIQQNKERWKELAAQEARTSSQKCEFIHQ
Chain of Muscarinic acetylcholine receptor M5 (Homo sapiens) (P08912 whole entry): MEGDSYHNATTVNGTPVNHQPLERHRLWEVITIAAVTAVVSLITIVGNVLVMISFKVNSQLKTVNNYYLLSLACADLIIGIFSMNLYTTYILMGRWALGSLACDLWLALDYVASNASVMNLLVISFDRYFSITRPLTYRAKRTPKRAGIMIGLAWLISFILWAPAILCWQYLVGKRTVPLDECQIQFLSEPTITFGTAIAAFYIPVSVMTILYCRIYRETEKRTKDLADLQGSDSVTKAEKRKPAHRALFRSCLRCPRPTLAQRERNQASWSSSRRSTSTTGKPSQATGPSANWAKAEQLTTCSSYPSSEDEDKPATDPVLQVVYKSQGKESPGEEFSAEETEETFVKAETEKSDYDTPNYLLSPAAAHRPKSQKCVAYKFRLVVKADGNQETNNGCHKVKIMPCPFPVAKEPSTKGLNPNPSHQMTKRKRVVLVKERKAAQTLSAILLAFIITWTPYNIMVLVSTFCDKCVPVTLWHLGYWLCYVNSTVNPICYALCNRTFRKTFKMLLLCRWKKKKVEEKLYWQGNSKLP
Chain of 3',5'-cyclic-AMP phosphodiesterase 7B (Q9NP56 whole entry): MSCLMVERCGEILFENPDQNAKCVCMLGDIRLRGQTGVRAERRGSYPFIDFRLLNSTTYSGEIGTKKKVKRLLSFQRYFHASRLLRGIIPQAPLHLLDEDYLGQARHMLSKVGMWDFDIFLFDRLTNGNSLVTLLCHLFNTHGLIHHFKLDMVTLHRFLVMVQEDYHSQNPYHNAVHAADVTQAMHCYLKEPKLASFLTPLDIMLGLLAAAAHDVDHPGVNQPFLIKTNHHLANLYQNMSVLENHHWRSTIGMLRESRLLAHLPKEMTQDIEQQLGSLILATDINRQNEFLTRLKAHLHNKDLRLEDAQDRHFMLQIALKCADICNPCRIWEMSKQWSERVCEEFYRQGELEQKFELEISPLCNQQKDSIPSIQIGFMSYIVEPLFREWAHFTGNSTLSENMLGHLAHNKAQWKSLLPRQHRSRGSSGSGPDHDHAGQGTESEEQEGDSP

COc1ccc2c(N[C@@H](C)Cc3cc(C)[nH]n3)ncnc2c1OC
inhibition [1]: < 50%
Drug uptake(free) [2]: 6 nM
inhibition [3]: < 50%
inhibition [4]: < 50%
Ratio IC50 (Homo sapiens [5]): 983
IC50 [6]: 26.3 µM
inhibition [7]: < 50%
IC50 [8]: 41.3 µM
inhibition [9]: < 50%
Drug uptake [10]: Bld
inhibition [11]: < 50%
inhibition [12]: < 50%
inhibition [13]: < 50%
inhibition (Rattus norvegicus [14]): < 50%
IC50 [15]: 0.042 µM
Ratio IC50 [16]: > 3380
inhibition (Homo sapiens [17]): < 50%
IC50 [18]: 0.409 µM
inhibition (Rattus norvegicus [19]): < 50%
inhibition at 10 µM (CYP2C9): < 50%
Ratio IC50 (Homo sapiens [20]): 5970
inhibition [21]: < 50%
inhibition [22]: < 50%
Ratio IC50 (Homo sapiens [23]): > 22000
Ratio [24]: 0.12 to 0.14
